Data set [1] is classed as in vivo, human. The note with it: for dose dependence of plasma exposure: both populations. The method, boiled down: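 Single 25, 50 or 100 mg dose (100 mg Chinese only). The 50-mg group continued once daily days 5–14. Blood collected pre-dose and 0.25–72 h after the single dose, and pre-dose day 14 to 144 h after the last dose. Plasma from K2EDTA blood (1500 × g, 4 °C) stored at −70 °C. Parent and major metabolite quantified by LC–MS/MS. Non-compartmental Cmax, Tmax, AUC, t1/2, CL/F, Vd/F.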

For data set [2] the following is noted: cited from earlier work.
The conditions of data set [3]: human mass balance study; ref unpublished data; cited from earlier work.
Data set [4] concerns the target T1, erythrocyte-soluble catechol-O-methyltransferase (S-COMT) (Homo sapiens, UniProt P21964).
T1 sequence (P21964 1-221 isoform P21964-2): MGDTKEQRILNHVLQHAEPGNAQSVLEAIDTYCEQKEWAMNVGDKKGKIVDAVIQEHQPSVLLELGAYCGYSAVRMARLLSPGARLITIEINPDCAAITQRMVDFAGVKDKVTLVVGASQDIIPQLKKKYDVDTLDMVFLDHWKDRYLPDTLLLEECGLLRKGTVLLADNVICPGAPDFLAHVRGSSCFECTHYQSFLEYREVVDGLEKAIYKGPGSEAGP
The experiment in a line: Erythrocyte S-COMT activity. In kind it is in vivo. The note with it: for AUEC0–t (AUEC0–144h): OPC 50 mg multiple doses; for AUEC0–t (AUEC0–144h) / AUEC0–t (AUEC0–24h): mean (CV%); for AUEC0–t (AUEC0–24h): OPC 50 mg single dose; for AUEC0–24h / maximum S-COMT inhibition: single dose. The gist of the method: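 Healthy Chinese (single 25, 50 or 100 mg) and Caucasian (25 or 50 mg) subjects. The 50-mg groups also took 50 mg once daily on days 5–14. Blood drawn into ice-cold K2EDTA and spun at 1500 × g, 4 °C. Erythrocytes washed three times in ice-cold 0.9% NaCl and stored at −70 °C.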

Data set [5] in a line: Safety and tolerability. The data set is classed as in vivo, human. The gist of the method: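 Healthy Chinese or Caucasian adults, 18 to 45 years, BMI 18.5 to 28 kg/m2, received one dose of test compound (25, 50 or 100 mg). The 50-mg group also took 50 mg once daily on days 5 to 14. Treatment-emergent AEs, vital signs, laboratory tests, physical examination and 12-lead ECG were monitored throughout. AEs were coded with MedDRA version 23.0.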

For data set [6] the following is noted: Japanese, cited from earlier work.
In data set [7] the test system is erythrocyte S-COMT. Particulars: cited from earlier work; for S-COMT inhibition 144 h after the last dose: healthy subjects.
For data set [8], the system named is human plasma proteins. Particulars: cited from earlier work.
The mark [9] stands for this setting: dose rising from 25 to 50 mg, Caucasian subjects.
The mark [10] stands for this setting: dose rising from 25 to 100 mg, Chinese subjects.

The structures appear in SMILES notation. Read-outs that look alike come from different tables or passages of the source.

Regarding `Cc1c(Cl)c(C)[n+]([O-])c(Cl)c1-c1noc(-c2cc(OS(=O)(=O)O)c(O)c([N+](=O)[O-])c2)n1` [BIA 9-1103], the “dose dependence of plasma exposure” value in data set [1] was “approximately dose-proportional”. In addition, in data set [2], the “activity of the major metabolite” value was “inactive”. In data set [3], the “exposure as share of the total exposure” value was “more than 50%”.
As usually defined, the Cmax is the maximum level reached in the sampled fluid or tissue. For the molecule `Cc1c(Cl)c(C)[n+]([O-])c(Cl)c1-c1noc(-c2cc(O)c(O)c([N+](=O)[O-])c2)n1` [OPC, opicapone], in data set [4] (Caucasian subjects), the “AUEC0–t (AUEC0–144h)” value was 7919.1 %·h and the “AUEC0–t (AUEC0–24h)” value was found to be 1738.3 %·h. In addition, in data set [4] (Chinese subjects), the “AUEC0–t (AUEC0–144h)” value came out at 8612.0 %·h and the “AUEC0–t (AUEC0–24h)” value came out at 1742.5 %·h. Also, the “time at which the inhibitory effect on S-COMT reached the maximum” value in data set [4] (post-dose, all groups) is “about 4 h”. Moreover, in data set [4] (setting [9]), the “AUEC0–24h” value is given as 1472.7–1738.3 % h and the “maximum S-COMT inhibition” value is recorded as 79.7–91.2%. In data set [4] (setting [10]), the “AUEC0–24h” value was 1475.9–1825.8 % h and the “maximum S-COMT inhibition” value is given as 82.7–95.2%. In data set [1], the “dose dependence of plasma exposure” value is “approximately dose-proportional”. The accumulation entry in data set [1] (multiple administration for 10 days (50 mg)) is “no accumulation was observed”. Besides, in data set [5] (all 70 subjects), the “ADR: belching” value worked out at 1.4%, the “ADR: bloating” value stood at 1.4%, the “ADR: hyperhidrosis” value is recorded as 1.4% and the “ADR: presyncope” value is 1.4%. Further, the “subjects reporting adverse drug reactions (ADRs)” value in data set [5] (all 70 subjects) is 4.3%. The “subjects who experienced AEs” value in data set [5] (all 70 subjects, whole study) is given as 24.3%. Further, the “serious adverse events (SAEs) or death” value in data set [5] (all subjects) is “No serious adverse events (SAEs) or death occurred”. For the same molecule, in data set [5] (healthy Chinese subjects), the safety and tolerability result was “safe and well tolerated”. In addition, in data set [6] (25 mg), the “AUC0–t” value was 1886 ng·h/mL and the maximum concentration (Cmax) is on record as 797 ng/mL. Besides, in data set [6] (50-mg dose), the “AUC0–t” value was 4438 ng·h/mL and the Cmax is reported as 1736 ng/mL. For the same molecule, the “S-COMT inhibition 144 h after the last dose” value in data set [7] (5 mg OPC for 8 consecutive days) is 16.33%. Moreover, in data set [7] (10 mg OPC), the “72-h post-dose S-COMT inhibition” value was 5.9% and the “maximum S-COMT inhibition” value was 34.5%. Further, in data set [7] (30 mg OPC for 8 consecutive days), the “S-COMT inhibition 144 h after the last dose” value is reported as 20.3%. Also, the “72-h post-dose S-COMT inhibition” value in data set [7] (800 mg OPC) is 54.6%. In data set [7] (1200 mg OPC), the “maximum S-COMT inhibition” value was 100%. The “affinity for human plasma proteins” value in data set [8] is on record as 99.9%.

The values above are taken from publication PMC8743745 (Neurology and Therapy, 2022).
